CHOP inh = CHOP inhibition in unfolded protein response | CHO-K1 CHOP-promoter luciferase, tunicamycin-induced, 15-18 h | inhibition, % at 10 µM | 220,000 compounds, 3.8% hits | AID 2732;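 active = compounds that reduced the stress-induced luciferase reporter signal by more than about 70% of percent inhibition, limit read from the data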;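 also: 0% = tunicamycin plus vehicle and 100% = wells without tunicamycin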
697 NFkB inh = inhibitors of the PMA/ionomycin-induced NF-kB reporter in 697 B cells | inhibition, % at 4 µM | 330,000 compounds, 0.33% hits | 697 B-cell NF-kB luciferase reporter, 16 h; in the data active = inhibition above about 35%
Jurkat NFkB inh = inhibitors of the PMA/ionomycin-induced NF-kB reporter in Jurkat cells. PMA/ionomycin-induced NF-kB luciferase reporter, luminescence. 330,000 compounds, 0.53% hits. AID 435003. inhibition, % at 4 µM; in the data active = inhibition above about 50%
UPR XBP1 act = activators of adaptive arm of unfolded protein response (XBP1) | CHO-XBP1 luciferase reporter, IRE1-XBP1 UPR activation, luminescence; percent of tunicamycin response, DMSO as zero | activation, % at 20 µM | 330,000 compounds, 0.33% hits | AID 463104;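 active = versus positive control, 20 µM dose yields 30% or more activation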;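 also: 100% = tunicamycin at 10 µg/mL and 0% = DMSO only wells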
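Material: CHO-XBP1 cells stably carrying IRE1-XBP1-driven luciferase reporter | Medium: F12 with 10% serum | Compound dosing: 20 µM single concentration, DMSO 1% | Incubation: Overnight seeding at 37 °C, 6 h compound treatment at 37 °C | Detection: Steady-Glo luminescence read | Read-out basis: % activation of reporter signal versus tunicamycin and DMSO controls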
UPR CHOP act = apoptotic UPR (CHOP) activation. CHO-CHOP luciferase reporter, luminescence; percent of tunicamycin response over DMSO baseline. activation, % at 10 µM. 330,000 compounds, 0.34% hits. AID 449763;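 active = at 10 µM dose, activation of 40% or more, normalized to positive control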;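 also: 100% = tunicamycin at 10 µg/mL and 0% = DMSO alone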
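System: CHO CHOP reporter cells. Amount: 500 cells per well. Buffer or medium: F12 medium, 10% FBS. Compound dosing: one dose, 10 µM in 0.5% DMSO. Incubation: 6 h compound exposure at 37 °C after overnight seeding. Technique: Steady-Glo luciferase luminescence. Benchmarks: tunicamycin and DMSO controls.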
Active calls of the source: *. Many of the other results were omitted from the sample, so hits are more common in it than they were.

What do the screens show for `Clc1ccc(CSc2nnc(-c3ccccn3)n2Cc2ccco2)c(Cl)c1`?
CHOP inh: 82*; 697 NFkB inh: 18; Jurkat NFkB inh: -5; UPR XBP1 act: -1; UPR CHOP act: 0

What do the screens show for `Cc1cc(Cl)c2c(c1)[C@]1(C(=O)N2)[C@@H]2C(=O)N(Cc3ccccc3)C(=O)[C@@H]2[C@@H]2CCCN21`?
CHOP inh: 71*; 697 NFkB inh: -38; Jurkat NFkB inh: -13; UPR XBP1 act: -2; UPR CHOP act: 0

How did CCOC(=O)C1CCN(C(=S)Nc2cccc(C)c2C)CC1 do in these assays?
CHOP inh: 10; 697 NFkB inh: -12; Jurkat NFkB inh: 5; UPR XBP1 act: -1; UPR CHOP act: 2

What do the screens show for `CCOc1ccc(-c2nnc(N3CCCCC3)c3ccccc23)cc1`?
CHOP inh: 79*; 697 NFkB inh: -18; Jurkat NFkB inh: -11; UPR XBP1 act: 1; UPR CHOP act: 1

How did C=CCO/N=C(/C)c1c(O)c(CC)c(-c2ccccc2)n(-c2ccccc2)c1=O do in these assays?
CHOP inh: 72*; 697 NFkB inh: 11; Jurkat NFkB inh: -25; UPR XBP1 act: -2; UPR CHOP act: 0

Results for S=C(NCCSCc1ccccc1Cl)Nc1ccccc1 ?
CHOP inh: 71*; 697 NFkB inh: 20; Jurkat NFkB inh: -7; UPR XBP1 act: -4; UPR CHOP act: 0

How did O=C(CSc1nc2ccc(Cl)cc2[nH]1)Nc1ccc2c(c1)CCC2 do in these assays?
CHOP inh: 71*; 697 NFkB inh: -11; Jurkat NFkB inh: -7; UPR XBP1 act: -2; UPR CHOP act: 2

How did NC(=O)c1ccsc1NC(=O)COC(=O)c1ccccc1NCc1ccco1 do in these assays?
CHOP inh: 96*; 697 NFkB inh: -49; Jurkat NFkB inh: -26; UPR XBP1 act: 2; UPR CHOP act: 1

Results for COc1ccc(CNc2nc(SCc3cc(=O)n4cc(Cl)ccc4n3)nc3ccccc23)cc1 ?
CHOP inh: 10; 697 NFkB inh: -56; Jurkat NFkB inh: -1; UPR XBP1 act: 0; UPR CHOP act: 0

How did CC(=O)Nc1ccc2sccc2c1 do in these assays?
CHOP inh: -16; 697 NFkB inh: 8; Jurkat NFkB inh: -9; UPR XBP1 act: 2; UPR CHOP act: 1

Results for CCOC(=O)c1ccc(NC(=O)Nc2ccc3c4c(cccc24)C(=O)N3CC)cc1 ?
CHOP inh: 83*; 697 NFkB inh: 10; Jurkat NFkB inh: 1; UPR XBP1 act: 7; UPR CHOP act: 2

Results for NCCCC[C@@H](C(=O)NCCCCCCCCCCC(=O)N1CCNCC1)n1cc(CCCC(=O)O)nn1 ?
697 NFkB inh: 9; Jurkat NFkB inh: -3; UPR XBP1 act: 0; UPR CHOP act: 3

Results for C/C(=N/NC(=O)Nc1ccccc1)c1ccc(C)cc1 ?
CHOP inh: 62; 697 NFkB inh: 3; Jurkat NFkB inh: -10; UPR XBP1 act: 1; UPR CHOP act: 4

What do the screens show for `CC(C)=CCc1c(O)cc2c(=O)c3ccc(O)cc3oc2c1O`?
697 NFkB inh: -4; Jurkat NFkB inh: -25; UPR XBP1 act: 18; UPR CHOP act: 6

What do the screens show for `C=CCSc1nnc2n(CCc3ccccc3)c(=O)c3c4c(sc3n12)COC(C)(C)C4`?
CHOP inh: 71*; 697 NFkB inh: -80; Jurkat NFkB inh: -36; UPR XBP1 act: -3; UPR CHOP act: 1

Results for Cc1cccc(N2CCN(C(c3cccs3)c3nnnn3C(C)(C)C)CC2)c1C (stereo not given) ?
CHOP inh: 77*; 697 NFkB inh: -18; Jurkat NFkB inh: -1; UPR XBP1 act: 0; UPR CHOP act: 10

What do the screens show for `CCn1c(SCC(=O)N2CCc3ccccc32)nnc1-c1ccco1`?
CHOP inh: 32; 697 NFkB inh: 2; Jurkat NFkB inh: -12; UPR XBP1 act: -3; UPR CHOP act: -2

Results for Cc1ccccc1NC(=O)c1cc2ccccc2o1 ?
697 NFkB inh: -13; Jurkat NFkB inh: -109; UPR XBP1 act: -5; UPR CHOP act: 6

What do the screens show for `CCOc1ccccc1C(=O)Nc1nnc(C(C)C)s1`?
CHOP inh: 76*; 697 NFkB inh: -24; Jurkat NFkB inh: -12; UPR XBP1 act: 9; UPR CHOP act: 3

How did Nc1nc2c(ncn2[C@H]2C[C@H](O)[C@@H](CO)O2)c(=O)[nH]1 do in these assays?
697 NFkB inh: -18; Jurkat NFkB inh: -5; UPR XBP1 act: -4; UPR CHOP act: -1

Results for COC(=O)c1cc(N2C(=O)C3C(C2=O)C2(C)C=CC3(C)O2)ccc1Cl (stereo not given) ?
CHOP inh: 75*; 697 NFkB inh: 5; Jurkat NFkB inh: -9; UPR XBP1 act: -3; UPR CHOP act: -1

How did CC(=O)N1CCN(S(=O)(=O)c2cccc(C(=O)NNC(=O)Cn3nc(C)cc3C)c2)CC1 do in these assays?
697 NFkB inh: 5; Jurkat NFkB inh: 8; UPR XBP1 act: -3; UPR CHOP act: -2

What do the screens show for `Cn1c(/C=N/NC(=O)c2ccccc2Br)nc2ccccc21`?
CHOP inh: 84*; 697 NFkB inh: 16; Jurkat NFkB inh: 5; UPR XBP1 act: -3; UPR CHOP act: -2

What do the screens show for `CCn1c(=O)c([N+](=O)[O-])c(NCCN(C)C)c2ccccc21`?
CHOP inh: -27; 697 NFkB inh: 21; Jurkat NFkB inh: 18; UPR XBP1 act: -2; UPR CHOP act: 2

Results for COc1cccc(/C=N/Nc2nc(Nc3ccc([N+](=O)[O-])cc3)nc(N3CCCC3)n2)c1O ?
CHOP inh: 89*; 697 NFkB inh: 18; Jurkat NFkB inh: 45; UPR XBP1 act: 8; UPR CHOP act: 7

What do the screens show for `CC1CCCCN1c1nc(-c2ccncc2)nc2ccccc12` (stereo not given)?
CHOP inh: 77*; 697 NFkB inh: -12; Jurkat NFkB inh: -4; UPR XBP1 act: 6; UPR CHOP act: 3

How did CCCCCCCCn1c(=O)c(C(=O)OC)c(N)c2ccccc21 do in these assays?
CHOP inh: 66; 697 NFkB inh: -18; Jurkat NFkB inh: 17; UPR XBP1 act: 0; UPR CHOP act: 5

Results for Oc1cccc(/C=N/N2CCN(C3c4ccccc4-c4ccccc43)CC2)c1 ?
CHOP inh: -5; 697 NFkB inh: -30; Jurkat NFkB inh: -5; UPR XBP1 act: 1; UPR CHOP act: -1

Results for O=C(NCc1cccc(Cl)c1)c1ccc(S(=O)(=O)Nc2cccc(C(F)(F)F)c2)cc1 ?
CHOP inh: 90*; 697 NFkB inh: -11; Jurkat NFkB inh: -31; UPR XBP1 act: -1; UPR CHOP act: 2

How did CC(C)NC(=S)NC(=O)/C=C/c1cccc2ccccc12 do in these assays?
CHOP inh: 86*; 697 NFkB inh: 13; Jurkat NFkB inh: -6; UPR XBP1 act: -2; UPR CHOP act: -1

Results for CC1CC(C)CN(C(=O)CN(C)S(=O)(=O)c2ccc3c(c2)c(=O)n(C)c(=O)n3C)C1 (stereo not given) ?
697 NFkB inh: -11; Jurkat NFkB inh: 1; UPR XBP1 act: -2; UPR CHOP act: 2
